This is an account of results in ChEMBL document CHEMBL1137753, “Insecticidal heterolignans--tubuline polymerization inhibitors with activity against chewing pests” (Bioorg Med Chem, 2009).

Structures are written as SMILES. Calls of active or inactive are those of the source. Unless noted, no cut-off for these calls is given here.

Holding throughout (type): functional, organism-based
Experiment [1] concerns Spodoptera frugiperda. The experiment can be described thus: Insecticidal activity against Spodoptera frugiperda larvae in disk of maize leaf at 100 g/ha treated as spray. The procedure, abridged: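 The same acetone/DMF/emulsifier formulation, diluted in emulsifier-containing water, was sprayed onto maize leaf disks. Dried disks were infested with fall armyworm larvae and mortality was assessed after a set time. "+" denotes ≥80% larvae killed; n.a. denotes no larvae killed.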

In experiment [2] the test system is Phaedon cochleariae. The experiment can be described thus: Insecticidal activity against Phaedon cochleariae larvae in disk of Chinese cabbage leaf treated as spray.
Experiment [3] concerns Phaedon cochleariae. The experiment can be described thus: Insecticidal activity against Phaedon cochleariae larvae in disk of Chinese cabbage leaf at 500 g/ha treated as spray. The procedure, abridged: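 This was sprayed on Chinese cabbage leaf disks. Once dry, disks were infested with mustard beetle larvae and mortality was scored after a set time. "+" denotes ≥80% larvae killed; n.a. denotes none killed.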

In experiment [4] the test system is Spodoptera frugiperda. The experiment can be described thus: Insecticidal activity against Spodoptera frugiperda larvae in disk of maize leaf treated as spray.

With `O=C1OCC2=C1C(c1cc(Br)cc(Br)c1)c1cc3c(cc1N2)OCO3` (stereo not given), the result with Spodoptera frugiperda [1] was Active. For the same compound, the outcome with Phaedon cochleariae [2] was inactive.
As for `COc1cc(OC)cc(C2C3=C(COC3=O)Nc3cc4c(cc32)OCCCO4)c1` (stereo not given), the outcome with Spodoptera frugiperda [1] and in the experiment with Phaedon cochleariae [3] was Active.
Consider `O=C1OCC2=C1C(c1ccc(F)c(Br)c1)c1cc3c(cc1N2)OCO3` (stereo not given), for which the outcome in the experiment on Phaedon cochleariae [3] was Active.
Turning to `COc1cc(OC)cc(C2C3=C(COC3=O)Nc3cc4c(cc32)OCCO4)c1` (stereo not given), the result in the experiment on Spodoptera frugiperda [1] and in the experiment with Phaedon cochleariae [3] was Active.
On to `COc1cc(OC)cc(C2C3=C(CCC3=O)Nc3cc4c(cc32)OCO4)c1` (stereo not given), for which the outcome with Spodoptera frugiperda [1] and in the experiment with Phaedon cochleariae [3] was Active.
In the case of `COc1cc(OC)cc(C2C3=C(CNC3=O)Nc3cc4c(cc32)OCO4)c1` (stereo not given), the result in the experiment with Phaedon cochleariae [3] was Active. For the same compound, the outcome in the experiment with Spodoptera frugiperda [4] was inactive.
As for `COc1cc(OC)cc(C2C3=C(COC3=O)Nc3cc(SC)ccc32)c1` (stereo not given), the result in the experiment on Spodoptera frugiperda [1] and with Phaedon cochleariae [3] was Active.
For the compound `Cc1cccc(C2C3=C(COC3=O)Nc3cc4c(cc32)OCO4)c1` (stereo not given), the result with Spodoptera frugiperda [1] was Active. In addition, the outcome with Phaedon cochleariae [2] was inactive.
For the compound `O=C1OCC2=C1C(c1ccc(F)c(Cl)c1)c1cc3c(cc1N2)OCO3` (stereo not given), the result with Spodoptera frugiperda [1] was Active. For the same compound, the result in the experiment with Phaedon cochleariae [2] was inactive.
With `COc1cc(OC)cc(C2C3=C(COC3=O)Nc3cc4c(cc32)OC(F)(F)O4)c1` (stereo not given), in the experiment with Phaedon cochleariae [3], the result was Active. Further, in the experiment on Spodoptera frugiperda [4], the result was inactive.
As for `CC1(C)OC(=O)C2=C1Nc1cc3c(cc1C2c1cccc(Cl)c1)OCO3` (stereo not given), in the experiment with Phaedon cochleariae [3], the outcome was Active. Further, the result in the experiment with Spodoptera frugiperda [4] was inactive.
For the compound `COc1cc(C2C3=C(COC3=O)Oc3cc4c(cc32)OCO4)cc(Br)c1OC` (stereo not given), in the experiment with Phaedon cochleariae [3], the result was Active. In addition, the outcome in the experiment on Spodoptera frugiperda [4] was inactive.
With `COc1cccc(C2C3=C(O)OCC3=Nc3cc4c(cc32)OCO4)c1` (stereo not given), the result in the experiment with Spodoptera frugiperda [1] was Active. Besides, the outcome with Phaedon cochleariae [2] was inactive.
With `COc1cc(C2C3=C(CNC3=O)Nc3cc4c(cc32)OCO4)cc(OC)c1OC` (stereo not given), in the experiment with Phaedon cochleariae [3], the result was Active. Also, the outcome in the experiment on Spodoptera frugiperda [4] was inactive.
On to `N#CCOc1cccc(C2C3=C(COC3=O)Nc3cc4c(cc32)OCO4)c1` (stereo not given), for which the outcome in the experiment on Spodoptera frugiperda [1] and in the experiment on Phaedon cochleariae [3] was Active.
As to `O=C1OCC2=C1C(c1cncc(Br)c1)c1cc3c(cc1N2)OCO3` (stereo not given), the result in the experiment on Spodoptera frugiperda [1] was Active. Also, the outcome in the experiment with Phaedon cochleariae [2] was inactive.
In the case of `O=C1OC2(CCCC2)C2=C1C(c1cccc(Cl)c1)c1cc3c(cc1N2)OCO3` (stereo not given), the result in the experiment on Phaedon cochleariae [3] was Active. Moreover, the outcome in the experiment on Spodoptera frugiperda [4] was inactive.
`COc1cc(C2C3=C(COC3=O)Nc3cc4c(cc32)OCO4)ccc1F` (stereo not given): the result in the experiment with Spodoptera frugiperda [1] and with Phaedon cochleariae [3] was Active.
For `COc1cc(OC)cc(C2C3=C(COC3=O)Nc3cc(C)ccc32)c1` (stereo not given), the outcome with Phaedon cochleariae [3] was Active.
Regarding `COc1cc(OC)cc(C2C3=C(COC3=O)N(C)c3cc(OC)ccc32)c1` (stereo not given), the result in the experiment on Spodoptera frugiperda [1] was Active. Moreover, the result in the experiment on Phaedon cochleariae [2] was inactive.
With `CC1(C)NC(=O)C2=C1Nc1cc3c(cc1C2c1cccc(Cl)c1)OCO3` (stereo not given), in the experiment with Phaedon cochleariae [3], the outcome was Active. Also, the result in the experiment with Spodoptera frugiperda [4] was inactive.
`COc1cc(OC)cc(C2C3=C(COC3=O)Nc3cc(OC4CC4)ccc32)c1` (stereo not given): the result in the experiment on Spodoptera frugiperda [1] and in the experiment on Phaedon cochleariae [3] was Active.
For the compound `O=C1NCC2=C1C(c1cccc(Cl)c1)c1cc3c(cc1N2)OCO3` (stereo not given), the outcome in the experiment on Spodoptera frugiperda [1] and in the experiment with Phaedon cochleariae [3] was Active.
Take `O=C1OCC2=C1C(c1cccc(Cl)c1)c1cc3c(cc1N2)OCO3` (stereo not given): the outcome in the experiment with Spodoptera frugiperda [1] and with Phaedon cochleariae [3] was Active.
Take `CC1(C)OS(=O)(=O)C2=C1Nc1cc3c(cc1C2c1cccc(Cl)c1)OCO3` (stereo not given): in the experiment on Phaedon cochleariae [3], the result was Active. The outcome in the experiment with Spodoptera frugiperda [4] was inactive.
For `CC1(C)COS(=O)(=O)C2=C1Nc1cc3c(cc1C2c1cccc(Cl)c1)OCO3` (stereo not given) the same measures were “Active” and “inactive”.
